Published values collected from several papers.
Each line is one published result; the experiments were not run side by side.
Target: Tyrosine-protein kinase TXK (TXK, Homo sapiens, UniProt P42681)
Residues used in one study (P42681 1-527): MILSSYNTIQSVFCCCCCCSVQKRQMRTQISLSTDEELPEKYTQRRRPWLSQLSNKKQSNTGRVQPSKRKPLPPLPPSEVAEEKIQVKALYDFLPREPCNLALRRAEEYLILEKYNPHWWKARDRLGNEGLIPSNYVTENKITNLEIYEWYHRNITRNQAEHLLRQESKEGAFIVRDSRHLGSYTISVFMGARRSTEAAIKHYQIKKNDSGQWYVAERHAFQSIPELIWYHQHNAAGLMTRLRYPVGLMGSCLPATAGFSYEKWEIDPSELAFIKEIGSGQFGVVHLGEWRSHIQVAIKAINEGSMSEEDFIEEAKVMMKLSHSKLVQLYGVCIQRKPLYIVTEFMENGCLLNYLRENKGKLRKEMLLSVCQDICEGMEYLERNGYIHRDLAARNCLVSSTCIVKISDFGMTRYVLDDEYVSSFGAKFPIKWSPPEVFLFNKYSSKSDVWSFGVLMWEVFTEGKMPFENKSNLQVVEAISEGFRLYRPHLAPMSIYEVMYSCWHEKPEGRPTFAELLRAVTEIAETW

`CCOc1cc(-c2nncn2C)ccc1Nc1ncc2cc(C)nc(NCC(C)(C)C)c2n1` has an inhibition of under 15% (enzyme activity; inhibitor; FRET; 1 µM).
With `COc1cc(-c2cn(C3CCc4ccccc4N(CC(F)(F)F)C3=O)nn2)ccc1-n1ccc(C)n1` (stereo not shown) the remaining binding was 84% (binding; competition with immobilised ligand; 1 µM).
The remaining activity of `Nc1ncnc2occ(-c3ccc(NC(=O)Nc4cc(C(F)(F)F)ccc4F)cc3)c12` is reported as 14% (enzyme activity; inhibitor; 20 µM).
`c1nc2c(Nc3ccc4c(c3)OCCO4)nc(Nc3ccc4c(c3)OCCO4)nc2[nH]1` has an activity vs control of 8% (enzyme activity; inhibitor; 10 µM).
`CC(C)(C)c1nc2c(s1)c1nc(N)ncc1c1ccc(NS(=O)(=O)c3c(F)cccc3F)c(F)c12` gave a remaining activity of 71% (enzyme activity; inhibitor; radiometric; 1 µM).
The remaining signal of `CS(=O)(=O)CCNCc1ccc(-c2ccc3ncnc(Nc4ccc(OCc5cccc(F)c5)c(Cl)c4)c3c2)o1` is reported as 110% (cell-free assay; 0.5 µM).
The remaining activity of `CC(C)(O)[C@H]1CC[C@H](Nc2ccc3ncc(-c4cccc(C(F)(F)F)c4)n3n2)CC1` is reported as 62.6% (enzyme activity; inhibitor; 1 µM).
With `COc1cc2ncnc(Nc3ccc(Oc4ccccc4)c(C)c3C)c2cc1OC` the inhibition was 2% (enzyme activity; inhibitor; 1 µM).
With `CN(C(=O)c1ccccc1)c1cc(N(C)c2ccc3c(c2)CCc2ccc(C(=O)NCCN4CCOCC4)cc2C3=O)ccc1F` the remaining binding was 79% (binding; competition with immobilised ligand; 1 µM).
`CCCOc1ccc(OC)c(F)c1C(=O)c1ccc(C(=O)N[C@@H]2CNC[C@H]2NC(=O)c2ccc3[nH]ncc3c2)cc1` has a remaining activity of 64% (enzyme activity; inhibitor; 10 µM).
For `CCCCN(CCCC)C(=O)CN1C[C@@H](c2cc(OC)c3c(c2)OCO3)[C@H](C(=O)O)[C@H]1CC(C)(C)CCC`, the remaining binding was 100% (cell-free assay; competition with immobilised ligand; 1 µM).
`Cc1cc(NC(=O)c2cccc3cc(-c4cccc5[nH]nc(N)c45)ccc23)ccc1F` has an activity vs control of 123% (enzyme activity; inhibitor; 0.1 µM).
`Cn1nc(C(=O)NCc2ccc(C(=O)O)cc2)cc1-c1ccc2[nH]ccc2c1` has a remaining binding of 90% (binding; competition with immobilised ligand; 0.1 µM).
With `Cc1sc(C(=O)NC2COC2)cc1-n1cc(NC(=O)Nc2c(F)cccc2Cl)cn1` the remaining activity was 76.7% (enzyme activity; inhibitor; 10 µM).
For `O=C1Nc2ccc(Cl)cc2C1=Cc1cc(Cl)c(O)c(Cl)c1`, the remaining signal was 86.6% (cell-free assay; 0.5 µM).
For `O=C(Nc1cnn(-c2csc(C(=O)NC3COC3)c2)c1)Nc1ccccc1Cl`, the remaining activity was 89.8% (enzyme activity; inhibitor; 5 µM).
With `O=C1NC(=O)c2cc(Nc3ccc(F)cc3)c(Nc3ccc(F)cc3)cc21` the remaining signal was 84.1% (cell-free assay; 0.5 µM).
`CCN(CC)c1ccc(C2=NNC(=O)CC2C)cc1[N+](=O)[O-]` (stereo not shown) has a remaining activity of 84% (enzyme activity; inhibitor; 10 µM).
The remaining binding of `CCS(=O)(=O)c1cc2cc(C[C@](O)(CC(C)(C)c3ccc(F)cc3C(N)=O)C(F)(F)F)[nH]c2cn1` is reported as 90% (cell-free assay; competition with immobilised ligand; 1 µM).
